According to ChEMBL document CHEMBL1137980, “Rationale, design, and synthesis of novel phenyl imidazoles as opioid receptor agonists for gastrointestinal disorders” (J Med Chem, 2004):
Residues, ends and D or L forms follow the SMILES beside them.

What was measured:
[1] = biological target: Opioid receptors; mu & delta (Rattus norvegicus) (UniProt P33533+P33535); assay: Selectivity for mu 1 and delta 1 opioid receptors; type: protein assay
[2] = biological target: Delta-type opioid receptor (Homo sapiens, UniProt P41143); assay: Inhibition of delta opioid receptor mediated GTPgammaS binding to CHO cell membranes; type: functional
Outline: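 Purchased CHO-hδ cell membranes at 10 µg/mL, coupled to SPA beads at 5 mg/mL. Incubated with 0.5 nM [35S]GTPγS and 50 µM GDP in 50 mM HEPES pH 7.6 with 5 mM MgCl2, 100 mM NaCl, 1 mM DTT and 1 mM EDTA. Increasing agonist concentrations stimulated binding. Basal binding measured without agonist; nonspecific binding with 10 µM unlabeled GTPγS.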

Mu-type opioid receptor [3] = biological target: Mu-type opioid receptor (Cavia porcellus, UniProt P97266); assay: Inhibition of mu opioid receptor mediated GTPgammaS binding to CHO cell membranes; type: functional
[4] = biological target: Delta-type opioid receptor (Rattus norvegicus, UniProt P33533); assay: Binding affinity for delta opioid receptor of rat brain
Outline: (§1)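 Male Wistar rat forebrain membranes in 50 mM Tris HCl pH 7.4 with 5 mM MgCl2. Incubated 2.5 h at 25 °C with ~4 nM [3H]DPDPE (δ) or ~0.8 nM [3H]DAMGO (μ). Filtered, rinsed with 10 mM HEPES pH 7.4 and counted by liquid scintillation. Ki derived from a range of test concentrations; single-concentration data expressed as % inhibition of specific binding.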

Mu-type opioid receptor [5] = biological target: Mu-type opioid receptor (Rattus norvegicus, UniProt P33535); assay: Binding affinity for Mu opioid receptor of rat brain; outline: as §1
[6] = biological target: Kappa-type opioid receptor (Cavia porcellus, UniProt P41144); assay: Binding affinity for kappa opioid receptor of guinea pig cerebellum; type: tissue-based
[7] = biological target: Kappa-type opioid receptor (Homo sapiens, UniProt P41145); assay: Inhibition of rabbit vas deferens contractions; type: functional, Oryctolagus cuniculus; details: target entry is the homologue from another species
Outline: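 κ functional study run on rabbit vas deferens tissue.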

Mus musculus [8] = assay: Percent inhibition of mouse abdominal constriction at a dose of 10 ug upon intracerebro ventricular administration; type: functional, Abdomen
Outline: (§2)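 Male CD1 mice (18–40 g), n = 10 per group, dosed sc (10 mL/kg volume) or icv. Then challenged ip with acetylcholine bromide dissolved in distilled water (5.5 mg/kg as printed), given at 0.20 mL/20 g.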

Mus musculus [9] = assay: Percent inhibition of mouse abdominal constriction at a dose of 100 mg/kg when administered subcutaneously; type: functional; details: Abdomen, sc, route subcutaneous; outline: as §2
Mus musculus [10] = assay: Percent inhibition of mouse abdominal constriction at a dose of 100 ug upon intracerebro ventricular administration; type: functional, Abdomen; outline: as §2

Chain of Opioid receptors; mu & delta (Rattus norvegicus) (P33533 whole entry, looked up): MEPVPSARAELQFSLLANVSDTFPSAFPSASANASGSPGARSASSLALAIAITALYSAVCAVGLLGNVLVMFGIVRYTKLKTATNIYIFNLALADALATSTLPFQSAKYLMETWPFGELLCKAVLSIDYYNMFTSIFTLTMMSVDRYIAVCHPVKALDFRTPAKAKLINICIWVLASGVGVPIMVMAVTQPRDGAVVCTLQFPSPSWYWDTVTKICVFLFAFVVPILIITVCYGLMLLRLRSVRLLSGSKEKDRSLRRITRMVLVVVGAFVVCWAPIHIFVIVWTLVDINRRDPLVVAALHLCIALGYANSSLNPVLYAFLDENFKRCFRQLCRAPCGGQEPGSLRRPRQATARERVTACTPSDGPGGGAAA
Chain of Opioid receptors; mu & delta (Rattus norvegicus) (P33535 whole entry, looked up): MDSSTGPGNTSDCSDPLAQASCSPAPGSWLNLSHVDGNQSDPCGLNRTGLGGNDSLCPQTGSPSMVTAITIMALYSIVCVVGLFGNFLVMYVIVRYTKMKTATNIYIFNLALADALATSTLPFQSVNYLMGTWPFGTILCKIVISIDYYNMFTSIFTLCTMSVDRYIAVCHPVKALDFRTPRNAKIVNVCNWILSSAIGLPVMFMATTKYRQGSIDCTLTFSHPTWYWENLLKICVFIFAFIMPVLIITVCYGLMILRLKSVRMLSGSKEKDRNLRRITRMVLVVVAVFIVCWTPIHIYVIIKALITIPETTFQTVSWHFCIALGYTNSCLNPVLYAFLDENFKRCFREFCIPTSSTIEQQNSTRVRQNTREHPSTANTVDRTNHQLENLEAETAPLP
Chain of Delta-type opioid receptor (Rattus norvegicus, UniProt P33533) (P33533 whole entry): as the sequence (P33533 whole entry, looked up) above
Chain of Mu-type opioid receptor (Rattus norvegicus, UniProt P33535) (P33535 whole entry): as the sequence (P33535 whole entry, looked up) above
Chain of Delta-type opioid receptor (Homo sapiens, UniProt P41143) (P41143 whole entry): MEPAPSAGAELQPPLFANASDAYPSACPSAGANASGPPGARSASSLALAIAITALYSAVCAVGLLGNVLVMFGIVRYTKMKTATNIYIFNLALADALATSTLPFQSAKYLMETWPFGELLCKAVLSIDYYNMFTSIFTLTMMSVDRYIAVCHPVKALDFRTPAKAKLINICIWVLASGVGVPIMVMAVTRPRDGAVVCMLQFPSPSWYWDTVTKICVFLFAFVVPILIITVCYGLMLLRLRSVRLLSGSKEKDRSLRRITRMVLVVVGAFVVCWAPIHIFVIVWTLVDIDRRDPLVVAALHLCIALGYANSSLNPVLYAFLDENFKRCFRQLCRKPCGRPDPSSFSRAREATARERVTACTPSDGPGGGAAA
Chain of Mu-type opioid receptor (Cavia porcellus, UniProt P97266) (P97266 whole entry): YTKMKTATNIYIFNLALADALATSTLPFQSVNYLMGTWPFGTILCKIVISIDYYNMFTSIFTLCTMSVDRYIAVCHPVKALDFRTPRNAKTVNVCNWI
Chain of Kappa-type opioid receptor (Cavia porcellus, UniProt P41144) (P41144 whole entry): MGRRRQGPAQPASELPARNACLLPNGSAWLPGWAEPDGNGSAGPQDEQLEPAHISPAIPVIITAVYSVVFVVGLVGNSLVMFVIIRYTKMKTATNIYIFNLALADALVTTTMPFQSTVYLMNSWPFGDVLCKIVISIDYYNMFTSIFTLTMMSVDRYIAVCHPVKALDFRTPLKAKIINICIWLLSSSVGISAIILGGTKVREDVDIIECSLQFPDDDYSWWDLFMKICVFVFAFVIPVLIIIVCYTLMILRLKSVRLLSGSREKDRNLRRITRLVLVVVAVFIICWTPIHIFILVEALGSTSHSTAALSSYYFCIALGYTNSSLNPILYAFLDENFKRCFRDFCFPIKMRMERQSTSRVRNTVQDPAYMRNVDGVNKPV
Chain of Kappa-type opioid receptor (Homo sapiens, UniProt P41145) (P41145 whole entry): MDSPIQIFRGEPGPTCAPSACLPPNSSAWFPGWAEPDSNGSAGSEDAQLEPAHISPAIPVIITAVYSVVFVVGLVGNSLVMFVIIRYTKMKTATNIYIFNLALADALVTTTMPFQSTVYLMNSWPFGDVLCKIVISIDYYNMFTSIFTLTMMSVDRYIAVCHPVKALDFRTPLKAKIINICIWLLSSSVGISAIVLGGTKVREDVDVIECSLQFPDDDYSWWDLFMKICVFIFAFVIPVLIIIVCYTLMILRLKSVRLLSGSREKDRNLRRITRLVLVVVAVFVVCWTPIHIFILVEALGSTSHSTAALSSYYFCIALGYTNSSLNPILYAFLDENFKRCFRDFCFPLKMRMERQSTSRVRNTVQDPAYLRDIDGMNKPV

Compound	Selectivity [1]	EC50 [2]	EC50 (Mu-type opioid receptor [3])	Ki [4]	Ki (Mu-type opioid receptor [5])	other results
Cc1[nH]c([C@@H]2CCCCN2C(=O)[C@@H](N)Cc2ccc(O)cc2)nc1-c1ccccc1	0.1	542 nM	153 nM	21.5 nM	1.5 nM	–
N[C@@H](Cc1ccc(O)cc1)C(=O)N1Cc2ccccc2C[C@H]1c1nc2ccccc2[nH]1 (single isomer, unassigned) [listing 1 of 2 here]	> 2	–	–	–	–	–
Cc1[nH]c([C@@H]2Cc3ccccc3CN2C(=O)[C@@H](N)Cc2ccc(O)cc2)nc1-c1ccccc1 (stereo in doubt) [listing 1 of 2 here]	–	127 nM	–	19.4 nM	85.6 nM	–
CCCc1c[nH]c([C@@H]2Cc3ccccc3N2C(=O)[C@@H](N)CC)n1	–	–	–	> 100 nM	> 100 nM	–
N[C@@H](Cc1ccc(O)cc1)C(=O)N1Cc2ccccc2C[C@H]1c1nc(-c2ccccc2)c(Br)[nH]1	–	1.9 nM	> 10000 nM	0.11 nM	11.6 nM	–
N[C@@H](Cc1ccc(O)cc1)C(=O)N1Cc2ccccc2C[C@H]1c1nc2ccccc2[nH]1 (single isomer, unassigned) [listing 2 of 2 here]	–	440 nM	–	49.6 nM	> 100 nM	–
N[C@@H](Cc1ccc(O)cc1)C(=O)N1Cc2ccccc2C[C@H]1C(=O)NCCc1ccccc1 (HELM PEPTIDE1{Y.[Tic].[c1ccc(CCN[*:1])cc1]}$$$$V2.0)	13	82 nM	2120 nM	5.2 nM	69 nM	–
CCCc1[nH]c([C@@H]2Cc3ccccc3CN2C(=O)[C@@H](N)Cc2ccc(O)cc2)nc1C	> 1	–	–	–	–	–
N[C@@H](Cc1ccc(O)cc1)C(=O)N1Cc2ccccc2C[C@H]1c1nc(-c2ccccc2)c[nH]1	63	25 nM	2400 nM	0.9 nM	54.7 nM	Ki [6]: 124 nM; EC50 [7]: > 30 nM; Inhibition (Mus musculus [8]): 40%; inhibition in vivo at 100 mg/kg (Mus musculus [9]): 0%; Inhibition (Mus musculus [10]): 100%
CCCc1nc([C@@H]2Cc3ccccc3CN2C(=O)[C@@H](N)Cc2ccc(O)cc2)[nH]c1C	–	85 nM	–	62.7 nM	> 100 nM	–
Cc1[nH]c([C@@H]2Cc3ccccc3CN2C(=O)[C@@H](N)Cc2ccc(O)cc2)nc1-c1ccccc1 (stereo in doubt; 4c) [listing 1 of 2 here]	75	–	–	–	–	–
Cc1[nH]c([C@@H]2Cc3ccccc3CN2C(=O)[C@@H](N)Cc2ccc(O)cc2)nc1-c1ccccc1 (stereo in doubt; 4c) [listing 2 of 2 here]	–	1.4 nM	> 10000 nM	0.3 nM	20.7 nM	–
CCCc1nc([C@@H]2Cc3ccccc3CN2C(=O)[C@@H](N)Cc2ccc(O)cc2)[nH]c1C (single isomer, unassigned)	–	–	–	> 100 nM	> 100 nM	–
N[C@@H](Cc1ccc(O)cc1)C(=O)N1Cc2ccccc2C[C@H]1c1nc(Br)c(-c2ccccc2)[nH]1	14	–	–	–	–	–
CN(C)C(=O)C(CCN1CCC(O)(c2ccc(Cl)cc2)CC1)(c1ccccc1)c1ccccc1 [LOPERAMIDE]	–	–	58 nM	50.1 nM	–	–
N[C@@H](Cc1ccc(O)cc1)C(=O)N1Cc2ccccc2C[C@H]1c1nc2ccccc2[nH]1 [listing 1 of 2 here]	> 6	–	–	–	–	–
Cc1[nH]c([C@@H]2CCCN2C(=O)[C@@H](N)Cc2ccc(O)cc2)nc1-c1ccccc1	< 0.02	–	1300 nM	> 100 nM	23.1 nM	–
N[C@@H](Cc1ccc(O)cc1)C(=O)N1Cc2ccccc2C[C@H]1c1nc2ccccc2[nH]1 [listing 2 of 2 here]	–	37 nM	> 10000 nM	15.1 nM	> 100 nM	–
Cc1[nH]c([C@@H]2Cc3ccccc3CN2C(=O)[C@@H](N)Cc2ccc(O)cc2)nc1-c1ccccc1 (stereo in doubt) [listing 2 of 2 here]	4	–	–	–	–	–
